Compounds with a hit are over-represented: about 1.5% of the library has one in this group of screens.
Myeloid diff 2: induction of myeloid progenitor differentiation, primary screen, cell-based, flow cytometry, MLPCN library; ER-HoxA9 myeloid progenitors, lysozyme-GFP differentiation; calls only at 10 µM; 360,000 compounds, 1% hits; AID 624256, 2012;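 active = normalized GFP-positive differentiation at or above the plate's own cutoff, the solvent-only control mean plus 3 SD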;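 also: cells exposed to compound for four days before flow analysis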
VLA-4 inh: inhibition in human VLA-4 binding assay, primary screen, VLA-4 allosteric modulator project, MLPCN library, flow cytometry, VLA-4 expressing cells; Integrin alpha-4 (Homo sapiens), P13612; ligand binding flow cytometry; inhibition, % (about 7 µM as worked out from the volumes in the protocol); 330,000 compounds, 0.2% hits; AID 2557, 2010; in the data active = inhibition above about 50%
Platelet DG rel: inhibitors of platelet dense granule secretion, primary screen, cell-based, MLPCN, human platelets | inhibition, %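 (compounds screened at 7.5 µM in platelet-rich plasma)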 | 300,000 compounds, 0.22% hits | human platelet-rich plasma, SFLLRN dense granule ATP release, luminescence;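 active = mean replicate score, as percent of positive control, at or above 50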
SENP1 inh: human SENP1 catalytic domain inhibitors, primary screen, biochemical, FRET, uHTS. inhibition, % at 10 µM. recombinant SENP1 catalytic domain, CyPet-SUMO1-YPet FRET cleavage. AID 624204, 2012. 360,000 compounds, 0.21% hits. Sentrin-specific protease 1 (Homo sapiens), Q9P0U3;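 active = inhibition at least 30% at 10 µM, raw YFP signal under a set limit, fluorescence ratio 0.5 to 1.5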;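 also: 0% = enzyme with DMSO and 100% = no enzyme wells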
Target sequence (Q9P0U3 419-644 limits assumed): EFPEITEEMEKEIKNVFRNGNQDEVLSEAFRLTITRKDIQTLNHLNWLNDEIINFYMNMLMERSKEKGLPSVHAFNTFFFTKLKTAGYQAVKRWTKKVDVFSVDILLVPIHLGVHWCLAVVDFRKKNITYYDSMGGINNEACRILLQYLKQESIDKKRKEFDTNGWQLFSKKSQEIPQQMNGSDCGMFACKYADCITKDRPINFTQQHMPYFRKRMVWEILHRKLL
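System: Recombinant human SENP1 catalytic domain, His6-tagged | Incubation: Enzyme reaction for 50 min at room temperature, dark | Medium: Tris pH 8 with BME, BSA, NP40 and catalase | Also added: 25 nM SUMO1 FRET substrate | Compound: 10 µM single point, 0.5% DMSO | Measured by: FRET fluorescence in CFP and YFP emission channels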
Active calls of the source: *; ! = a repeat was not active.

For CN(C)c1ccc(/C=C2\SC(=S)N(Nc3ncc(C(F)(F)F)cc3Cl)C2=O)cc1 the results were Myeloid diff 2 active, Platelet DG rel -1 and SENP1 inh -23.
`CC1(C)CC(NC(=O)CCc2nnc(CCCCc3ccccc3)o2)CCO1` (stereo not given) gave Myeloid diff 2 inactive, VLA-4 inh 10, Platelet DG rel 2 and SENP1 inh 1.
`Cc1ccc(Cl)cc1N1CCN(C(=O)c2cc3c(=O)n(C)c4ccccc4c3n2C)CC1` gave Myeloid diff 2 active, VLA-4 inh -35, Platelet DG rel 12 and SENP1 inh -2.
For c1ccc2c(c1)nc1n2CCN1CCN1CCCC1 the results were Myeloid diff 2 inactive, VLA-4 inh 28, Platelet DG rel 3 and SENP1 inh 2.
Screening O=C(NCc1cc(C(F)(F)F)ccc1Cl)c1cccc2c1C(=O)c1ccc(N3CCOCC3)cc1S2(=O)=O returned Myeloid diff 2 active, VLA-4 inh -2 and SENP1 inh -30.
For NC1=NC2(CCCCC2)N(c2cccc(Cl)c2)C(N)=N1 the results were Myeloid diff 2 active, VLA-4 inh 7, Platelet DG rel 0 and SENP1 inh 6.
`CSCCC(NS(=O)(=O)c1ccc2ccccc2c1)C(=O)OCC(=O)c1ccc(C(C)C)cc1` (stereo not given) gave Myeloid diff 2 active, VLA-4 inh 43, Platelet DG rel -3 and SENP1 inh -3.
COc1ccc(Br)cc1/C=N/NC(=O)c1ccc(COc2ccc3c(c2)CCC3)o1 was read as Myeloid diff 2 active, VLA-4 inh 22, Platelet DG rel -6 and SENP1 inh -9.
For Nc1nc2n(n1)C1(CCCCC1)C1=C(CCCC1)N2 the results were VLA-4 inh -6 and Platelet DG rel -1.
`COc1ccc(CNC(=O)C2=CC(c3ccc(OC)cc3)=NS(=O)(=O)N2C)cc1` gave Myeloid diff 2 inactive, VLA-4 inh -12, Platelet DG rel -3 and SENP1 inh 0.
Screening N=c1c(C(=O)NC2CCCCC2)cc2c(=O)n3ccccc3nc2n1Cc1cccnc1 returned Myeloid diff 2 active, VLA-4 inh -2, Platelet DG rel 2 and SENP1 inh -25.
`COC(=O)c1cn(NC(=O)Cc2c(F)cccc2Cl)c(=O)c2ccccc12` gave VLA-4 inh -2, Platelet DG rel -1 and SENP1 inh 1.
Screening COc1ccc(C2C(C#N)=C(N)SC(N)=C2C#N)cc1OC returned Myeloid diff 2 active, VLA-4 inh 11, Platelet DG rel 1 and SENP1 inh -21.
`O=C(c1cnc(Cl)c(Cl)c1)N1CCN(S(=O)(=O)c2ccc3ccccc3c2)CC1` gave Myeloid diff 2 inactive and SENP1 inh 0.
For COc1cc(OC)c(/C=C2\SC(=O)N(CC(=O)Nc3ccccc3F)C2=O)c(OC)c1 the results were Myeloid diff 2 inactive, VLA-4 inh -4, Platelet DG rel -5 and SENP1 inh -51.
O=C(CSc1nnc(C2COc3ccccc3O2)o1)N1CCN(c2ccccc2)CC1 (stereo not given) was read as Myeloid diff 2 inactive, VLA-4 inh 3, Platelet DG rel -12 and SENP1 inh 0.
For Cc1cccc(/C=C/C(=O)c2ccc([N+](=O)[O-])o2)c1 the results were Myeloid diff 2 inconclusive, VLA-4 inh 10, Platelet DG rel 0 and SENP1 inh -1.
For COCCN1C(=O)/C(=C/c2ccc(N3CCCC3)cc2C)SC1=S the results were Myeloid diff 2 active, VLA-4 inh inactive, Platelet DG rel 6 and SENP1 inh 38.
For COc1ccc([C@H]2CN(c3ccc(OC)cc3)C(=O)[C@@H]2CC(=O)Nc2ccc(Br)cc2)cc1 the results were Myeloid diff 2 active and SENP1 inh 1.
O=C(CN1CCCc2ccccc21)Nc1cc(S(=O)(=O)N2CCCC2)ccc1Cl was read as Myeloid diff 2 inactive, VLA-4 inh 19 and SENP1 inh 27.
For CC(NS(C)(=O)=O)C(c1cccs1)N1CCN(C)CC1 (stereo not given) the results were Myeloid diff 2 inactive, VLA-4 inh -1, Platelet DG rel 8 and SENP1 inh 3.
Screening Cc1ccc(C(=O)Nc2cccc(C(F)(F)F)c2)cc1Nc1cncnc1 returned Myeloid diff 2 active!, VLA-4 inh 2, Platelet DG rel -3 and SENP1 inh 2.
COc1ccc(-c2csc(Nc3ncccc3C)n2)cc1OC was read as Myeloid diff 2 inactive, VLA-4 inh 10, Platelet DG rel 3 and SENP1 inh 0.
Screening Cc1cc(C)c(NC(=O)CSc2nnc(-c3ccco3)n2N)c(C)c1 returned Myeloid diff 2 inactive, VLA-4 inh -3, Platelet DG rel 7 and SENP1 inh 0.
For O=C(NN1C(=O)/C(=C\c2ccc(O)c([N+](=O)[O-])c2)SC1=S)c1ccccc1Cl the results were Myeloid diff 2 inactive, VLA-4 inh 4, Platelet DG rel 0 and SENP1 inh 33*.
Screening Cc1ccnc(NC(=O)c2cccc(S(=O)(=O)N3CCN(c4ccc(F)cc4)CC3)c2)c1 returned Myeloid diff 2 inactive, VLA-4 inh -4, Platelet DG rel 13 and SENP1 inh 1.
CCCCn1c(N)c(N(CCOC)C(=O)CCC2CCCCC2)c(=O)[nH]c1=O was read as Myeloid diff 2 inactive, VLA-4 inh 1 and SENP1 inh -5.
`CC1(C)Cc2c(cnn2-c2ccc(F)cc2)C(NC(=O)CCC(F)(F)F)C1` (stereo not given) gave Myeloid diff 2 inactive, VLA-4 inh -3, Platelet DG rel 11 and SENP1 inh -1.
`COc1cc2c3nnc(-c4ccc(F)cc4)c-3cn(Cc3ccc(C)cc3)c2cc1OC` gave Myeloid diff 2 active, VLA-4 inh 0, Platelet DG rel 13 and SENP1 inh -41.
Cc1ccc(S(=O)(=O)Nc2cc(C(C)C)c(O)cc2C)cc1 was read as Myeloid diff 2 active, VLA-4 inh -6, Platelet DG rel -1 and SENP1 inh -1.
`Cc1ccsc1C(=O)Nc1ccc(OCc2ccccc2)cc1` gave Myeloid diff 2 inactive, VLA-4 inh -13, Platelet DG rel 79* and SENP1 inh -1.
Screening O=C(COC(=O)C1=COCCO1)NC1CCCCC1 returned Myeloid diff 2 inactive, VLA-4 inh -3, Platelet DG rel -2 and SENP1 inh 0.
Screening O=c1[nH]c2cc3c(cc2cc1CN(CCc1ccccc1)C(=S)NCCCN1CCOCC1)OCCO3 returned Myeloid diff 2 inactive and SENP1 inh -1.
For O=C(C[n+]1cccc2ccccc21)c1ccc([N+](=O)[O-])cc1 the results were Myeloid diff 2 active, VLA-4 inh -6, Platelet DG rel 1 and SENP1 inh 2.
`Cc1cc(/C=C2\SC(=S)N(Cc3ccco3)C2=O)c(C)n1-c1ccccc1` gave Myeloid diff 2 active, VLA-4 inh -200, Platelet DG rel -1 and SENP1 inh -27.
